Columns and labels:
Type in all cases: functional
ACHN = assay: Growth inhibition of human ACHN cells after 48 hrs by sulforhodamine B assay
IGROV-1 = assay: Growth inhibition of human IGROV1 cells after 48 hrs by sulforhodamine B assay; conditions: IGROV-1, 48 h
How it was run: (§1)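 NCI 60-human-tumor-cell-line panel, with compounds tested over a 5-log dose range. Values are taken from dose-response curves as log10 molar concentrations: GI50 is 50% net growth inhibition, TGI is total growth inhibition, and LC50 is 50% net cell death.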

NCI-H460 = assay: Anticancer activity against human NCI-H460 cells assessed as cell growth at 100 uM after 48 hrs by sulforhodamine B assay; conditions: NCI-H460, 48 h, read-out: Activity
HT-29 = assay: Growth inhibition of human HT-29 cells after 48 hrs by sulforhodamine B assay; conditions: HT-29, 48 h; how it was run: as §1
MCF7 = assay: Growth inhibition of human MCF7 cells after 48 hrs by sulforhodamine B assay; conditions: MCF7, 48 h; how it was run: as §1
SN12C = assay: Growth inhibition of human SN12C cells after 48 hrs by sulforhodamine B assay
How it was run: (§2)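 Run in the NCI 60-human-tumour-cell-line panel, tested over a 5-log dose range. Dose–response curves gave three values per cell line, each as a log10 molar concentration: GI50 (50% inhibition of net cell growth), TGI (total inhibition of net growth) and LC50 (50% net cell death). The mean graph midpoint is the arithmetic mean over all lines, with insensitive lines entered at the highest concentration tested.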

UO-31 = assay: Growth inhibition of human UO31 cells after 48 hrs by sulforhodamine B assay; conditions: UO-31, 48 h; how it was run: as §2
NCI-H226 = assay: Growth inhibition of human NCI-H226 cells after 48 hrs by sulforhodamine B assay; conditions: NCI-H226, 48 h; how it was run: as §1
Malme-3M = assay: Growth inhibition of human MALME-3M cells after 48 hrs by sulforhodamine B assay; how it was run: as §1
HOP-62 = assay: Growth inhibition of human HOP62 cells after 48 hrs by sulforhodamine B assay; conditions: HOP-62, 48 h; how it was run: as §1
HOP-92 = assay: Growth inhibition of human HOP92 cells after 48 hrs by sulforhodamine B assay; conditions: HOP-92, 48 h; how it was run: as §1
CCRF-CEM = assay: Growth inhibition of human CCRF-CEM cells after 48 hrs by sulforhodamine B assay; how it was run: as §1
HCT-15 = assay: Growth inhibition of human HCT15 cells after 48 hrs by sulforhodamine B assay; conditions: HCT-15, 48 h; how it was run: as §1
UACC-62 = assay: Growth inhibition of human UACC62 cells after 48 hrs by sulforhodamine B assay; conditions: UACC-62, 48 h; how it was run: as §2
SK-MEL-2 = assay: Growth inhibition of human SK-MEL-2 cells after 48 hrs by sulforhodamine B assay; conditions: SK-MEL-2, 48 h; how it was run: as §1
SK-MEL-28 = assay: Growth inhibition of human SK-MEL-28 cells after 48 hrs by sulforhodamine B assay; conditions: SK-MEL-28, 48 h; how it was run: as §1
OVCAR-3 = assay: Growth inhibition of human OVCAR-3 cells after 48 hrs by sulforhodamine B assay; conditions: OVCAR-3, 48 h; how it was run: as §1
SF-268 = assay: Growth inhibition of human SF268 cells after 48 hrs by sulforhodamine B assay; conditions: SF-268, 48 h; how it was run: as §1
NCI-H322M = assay: Growth inhibition of human NCI-H322M cells after 48 hrs by sulforhodamine B assay; how it was run: as §1
K562 = assay: Growth inhibition of human K562 cells after 48 hrs by sulforhodamine B assay; conditions: K562, 48 h; how it was run: as §1
SK-MEL-5 = assay: Growth inhibition of human SK-MEL-5 cells after 48 hrs by sulforhodamine B assay; conditions: SK-MEL-5, 48 h; how it was run: as §1
HL-60(TB) = assay: Growth inhibition of human HL-60(TB) cells after 48 hrs by sulforhodamine B assay; conditions: HL-60, 48 h
How it was run: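 Tested only on compounds active in a three-line prescreen, in the NCI 60-human-tumour-cell-line panel over a 5-log dose range. Values come from dose–response curves as log10 molar GI50, the concentration inhibiting 50% net cell growth. Log10 TGI (total growth inhibition) and log10 LC50 (50% net cell death) were derived too. Mean graph midpoints include insensitive lines at the highest concentration tested.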

T47D = assay: Growth inhibition of human T47D cells after 48 hrs by sulforhodamine B assay; how it was run: as §2
NCI-H522 = assay: Growth inhibition of human NCI-H522 cells after 48 hrs by sulforhodamine B assay; conditions: NCI-H522, 48 h; how it was run: as §1
A498 = assay: Growth inhibition of human A498 cells after 48 hrs by sulforhodamine B assay; conditions: A498, 48 h; how it was run: as §1
OVCAR-4 = assay: Growth inhibition of human OVCAR4 cells after 48 hrs by sulforhodamine B assay; conditions: OVCAR-4, 48 h; how it was run: as §1
UACC-257 = assay: Growth inhibition of human UACC257 cells after 48 hrs by sulforhodamine B assay; conditions: UACC-257, 48 h; how it was run: as §2
[1] = read-out: pLC50 (the source's name) (converted)

In the case of `COc1ccc(CNc2nc3cc(N)cc(N)c3nc2-c2ccccc2)cc1`, the GI50 (ACHN) is reported as 14.8 µM, the CC50 (ACHN; [1]) is reported as 75.9 µM and the TGI (ACHN; read-out: pTGI (converted)) is reported as 33.9 µM. It also gave a GI50 (IGROV-1) of 12.9 µM, a CC50 (IGROV-1; [1]) of 56.2 µM and a TGI (IGROV-1; read-out: pTGI (converted)) of 26.9 µM. The growth at 100 µM (NCI-H460) was 0%, the GI50 (HT-29) was 24.5 µM and the LC50 (HT-29) was > 100 µM. The TGI (HT-29; read-out: pTGI (converted)) was 60.3 µM, the GI50 (MCF7) was 13.2 µM and the CC50 (MCF7; [1]) was 53.7 µM. For the same molecule, the TGI (MCF7; read-out: pTGI (converted)) was 26.3 µM, the GI50 (SN12C) was 17 µM and the CC50 (SN12C; [1]) was 69.2 µM. The TGI (SN12C; read-out: pTGI (converted)) was 34.7 µM, the GI50 (UO-31) was 11.5 µM and the CC50 (UO-31; [1]) was 72.4 µM. For the same molecule, the TGI (UO-31; read-out: pTGI (converted)) was 28.8 µM, the GI50 (NCI-H226) was 20.4 µM and the LC50 (NCI-H226) was > 100 µM. It also gave a TGI (NCI-H226; read-out: pTGI (converted)) of 70.8 µM, a GI50 (Malme-3M) of 10.7 µM and a CC50 (Malme-3M; [1]) of 47.9 µM. It also gave a TGI (Malme-3M; read-out: pTGI (converted)) of 22.4 µM, a GI50 (HOP-62) of 17.4 µM and an LC50 (HOP-62) of 69.2 µM. The TGI (HOP-62; read-out: pTGI (converted)) was 34.7 µM, the GI50 (HOP-92) was 12.9 µM and the LC50 (50% net cell death) (HOP-92) was > 100 µM. For the same molecule, the TGI (HOP-92; read-out: pTGI (converted)) was 37.2 µM, the GI50 (CCRF-CEM) was 3.39 µM and the LC50 (CCRF-CEM) was > 100 µM. It also gave a TGI (CCRF-CEM; read-out: pTGI (converted)) of 64.6 µM, a GI50 (HCT-15) of 15.8 µM and an LC50 (HCT-15) of 75.9 µM. For the same molecule, the TGI (HCT-15; read-out: pTGI (converted)) was 34.7 µM, the GI50 (UACC-62) was 14.8 µM and the CC50 (UACC-62; [1]) was 58.9 µM. The TGI (UACC-62; read-out: pTGI (converted)) was 29.5 µM, the GI50 (SK-MEL-2) was 14.8 µM and the CC50 (SK-MEL-2; [1]) was 57.5 µM. The TGI (SK-MEL-2; read-out: pTGI (converted)) was 28.8 µM, the GI50 (SK-MEL-28) was 17.4 µM and the CC50 (SK-MEL-28; [1]) was 60.3 µM. It also gave a TGI (SK-MEL-28; read-out: pTGI (converted)) of 32.4 µM, a GI50 (OVCAR-3) of 2.24 µM and a CC50 (OVCAR-3; [1]) of 38.9 µM. It also gave a TGI (OVCAR-3; read-out: pTGI (converted)) of 7.76 µM, a GI50 (SF-268) of 9.77 µM and an LC50 (SF-268) of 49 µM. For the same molecule, the TGI (SF-268; read-out: pTGI (converted)) was 21.9 µM, the GI50 (NCI-H322M) was 22.9 µM and the LC50 (NCI-H322M) was > 100 µM. The TGI (NCI-H322M; read-out: pTGI (converted)) was 52.5 µM, the GI50 (K562) was 25.1 µM and the LC50 (K562) was > 100 µM. For the same molecule, the TGI (K562; read-out: pTGI (converted)) was 97.7 µM, the GI50 (SK-MEL-5) was 17.8 µM and the CC50 (SK-MEL-5; [1]) was 56.2 µM. The TGI (SK-MEL-5; read-out: pTGI (converted)) was 31.6 µM, the GI50 (HL-60(TB)) was 13.5 µM and the LC50 (HL-60(TB)) was > 100 µM. The TGI (HL-60(TB); read-out: pTGI (converted)) was 51.3 µM, the GI50 (T47D) was 2.82 µM and the CC50 (T47D; [1]) was 72.4 µM. For the same molecule, the TGI (T47D; read-out: pTGI (converted)) was 11 µM, the GI50 (NCI-H522) was 10 µM and the LC50 (NCI-H522) was 47.9 µM. For the same molecule, the TGI (NCI-H522; read-out: pTGI (converted)) was 21.9 µM, the GI50 (A498) was > 100 µM and the CC50 (A498; [1]) was > 100 µM. The TGI (A498; read-out: pTGI (converted)) was > 100 µM, the GI50 (OVCAR-4) was 8.13 µM and the CC50 (OVCAR-4; [1]) was 47.9 µM. The TGI (OVCAR-4; read-out: pTGI (converted)) was 21.4 µM, the GI50 (UACC-257) was 16.2 µM and the CC50 (UACC-257; [1]) was 56.2 µM. For the same molecule, the TGI (UACC-257; read-out: pTGI (converted)) was 30.2 µM.
